In paper PMC11751479 (Nature Communications, 2025) one finds Km data, which are given here for 4 molecules.

Holding throughout (assay): HPLC assay, Michaelis-Menten regression
What all share (type): biochemical, Cistanche tubulosa

One experiment relates to CtUGT85A191. The following applies: read-out: apparent KM; UDP-glucose donor; optimal conditions (supplement). The procedure, abridged: (§1)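 Recombinant enzyme is expressed in E. coli and purified. Kinetic reactions follow supplementary methods. They are stopped with a double volume of methanol and centrifuged at 12,000 × g for 30 min, and the supernatant is analysed by HPLC. Kinetic constants come from nonlinear Michaelis-Menten regression.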

The next experiment deals with CtUGT85AF12. The following applies: read-out: apparent KM; UDP-glucose donor; optimal conditions (supplement). The procedure, abridged: as §1
For the next experiment, the system named is CtUGT79G13. The following applies: UDP-rhamnose donor; optimal conditions (supplement).
For a further experiment, the system named is CtUGT73EV1. The following applies: UDP-glucose donor; optimal conditions (supplement).

Molecules are shown by their SMILES.

Regarding `OCCc1ccc(O)cc1` [compound 9, tyrosol], the Michaelis-Menten constant (Km) (usually the concentration of substrate that gives half-maximal velocity) in the experiment on CtUGT85A191 came out at 138 ± 22.7 µM; with CtUGT85AF12, 9.92 ± 2.2 µM.

On to `OCCc1ccc(O)c(O)c1` [compound 10, hydroxytyrosol], for which the Km was 288 ± 36.8 µM in the experiment with CtUGT85A191 and 75.7 ± 12 µM in the experiment with CtUGT85AF12.

Regarding `O=C(/C=C/c1ccc(O)c(O)c1)O[C@H]1[C@H](O)[C@@H](O)[C@H](OCCc2ccc(O)c(O)c2)O[C@@H]1CO` [compound 18, calA], the Km with CtUGT79G13 is 77.8 ± 6.1 µM.

Take `C[C@@H]1O[C@@H](O[C@@H]2[C@@H](O)[C@H](OCCc3ccc(O)c(O)c3)O[C@H](CO)[C@H]2OC(=O)/C=C/c2ccc(O)c(O)c2)[C@H](O)[C@H](O)[C@H]1O` [compound 20, acteoside]: the Km in the experiment on CtUGT73EV1 was 135 ± 24.1 µM.
